Only some compounds are listed: those with a hit (about 3.3% of all), similar ones and a draw of the others.
ROMK mod = modulators of human ROMK potassium channel. P48048. Tet-inducible ROMK, thallium flux fluorescence; actives lie on both sides. B-score at 10 µM. 130,000 compounds, 2% hits;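 active = signal ratio slope over the read window, or its plate-corrected B-score, at least 3 SD from the plate mean, either direction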;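 note: B-score of the F/F0 ratio slope over 7 to 12 s after thallium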
Target sequence (P48048 whole entry, looked up): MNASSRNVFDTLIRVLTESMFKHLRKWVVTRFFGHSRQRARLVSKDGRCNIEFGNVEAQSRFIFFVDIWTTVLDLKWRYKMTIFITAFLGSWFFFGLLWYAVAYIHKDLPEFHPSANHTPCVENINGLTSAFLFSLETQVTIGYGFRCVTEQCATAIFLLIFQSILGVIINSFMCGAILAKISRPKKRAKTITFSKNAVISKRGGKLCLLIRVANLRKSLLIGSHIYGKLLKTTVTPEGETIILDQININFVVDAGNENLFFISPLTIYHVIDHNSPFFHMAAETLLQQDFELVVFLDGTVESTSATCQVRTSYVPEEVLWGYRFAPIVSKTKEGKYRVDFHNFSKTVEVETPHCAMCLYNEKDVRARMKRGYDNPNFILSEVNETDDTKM
PMI act = phosphomannose isomerase (human) activation; 190,000 compounds, 0.005% hits; activation factor at 20 µM; purified human PMI, coupled resazurin fluorescence, 20 min; active compounds read high; 1 = vehicle control, 0 substrate-free wells; AID 1214;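 active = activation factor of 2 or more at 20 µM, relative to plate controls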
Target sequence (P34949 whole entry, looked up): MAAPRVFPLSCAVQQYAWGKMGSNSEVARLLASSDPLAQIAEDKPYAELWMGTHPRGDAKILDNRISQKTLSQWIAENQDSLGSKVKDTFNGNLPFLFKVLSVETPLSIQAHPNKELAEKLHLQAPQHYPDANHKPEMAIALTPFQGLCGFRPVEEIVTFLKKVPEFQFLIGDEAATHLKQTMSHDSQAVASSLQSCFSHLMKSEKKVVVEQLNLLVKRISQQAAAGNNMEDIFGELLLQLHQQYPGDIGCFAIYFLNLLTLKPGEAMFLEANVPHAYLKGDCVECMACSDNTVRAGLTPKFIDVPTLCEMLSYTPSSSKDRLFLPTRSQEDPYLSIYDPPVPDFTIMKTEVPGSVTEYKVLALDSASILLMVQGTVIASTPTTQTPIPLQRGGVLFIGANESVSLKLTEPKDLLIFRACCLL
Cl transport mod = KCC2 (human) Cl- transport modulation | B-score of Tl+ flux slope (higher = more flux/activation; lower = inhibition) at 10 µM | KCC2 cells, thallium flux FluoZin-2 fluorescence | 190,000 compounds, 2.2% hits | Q9H2X9;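 active = thallium flux slope and its plate-corrected score both differing from the plate sample mean at a set confidence after two filtering rounds, in either direction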;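 note: slope of fluorescence scaled to starting intensity during 10 to 20 s after thallium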
PMI act satM6P = increases human PMI activity with near-saturating mannose 6-phosphate; P34949; AID 1216; 190,000 compounds, 0.34% hits; coupled PMI enzyme assay, resazurin fluorescence, 20 min; active compounds read high; 1 = untreated enzyme, 0 = substrate-free blank; activation factor at 20 µM;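 active = activation factor of 2 or more at 20 µM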
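Material: human phosphomannose isomerase with PGI, G6PDH, diaphorase coupling enzymes. Quantity: 15 ng/mL PMI. Medium: HEPES pH 7.4 buffer with MgCl2 and Tween-20. Reagent: Near-saturating mannose-6-phosphate, 1.0 mM. Compound: 20 µM single dose. Times: enzyme reaction with compound 20 min at room temperature. Detection: resorufin fluorescence at Ex 544/Em 590 nm.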
ABCG2 inh = human ABCG2 inhibition, ABCB1 as counter-screen; Q9UNQ0; IgMXP3 cells, JC-1 efflux, flow cytometry; inhibition, % at 6.6 µM; 190,000 compounds, 0.1% hits; AID 1325;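 active = inhibition above 80%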;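 note: 0% = DMSO and 100% = nicardipine control wells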
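test system = two drug-resistant human cell lines, ABCG2 and ABCB1 | amount = 3 million cells/mL final, two lines in 1:1 ratio | reagent = JC-1 transporter substrate | doses = one concentration, 6.6 µM final | incubation = 10 min at 25 °C | signal = flow cytometric JC-1 green MFI at 530 nm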
ABCB1 inh = blocks JC-1 efflux by human ABCB1 transporter; 190,000 compounds, 0.067% hits; P08183; CCRF-Adr cells, flow cytometry; inhibition, % at 6.6 µM; in the data active = inhibition above about 40%;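 note: 0% = vehicle and 100% = reference inhibitor; higher value means more JC-1 retained so stronger ABCB1 efflux block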
KCC2 secondary = confirmation of human KCC2 transport modulators | HEK293-KCC2, thallium flux, FluoZin2 fluorescence; active compounds read high | 3,700 compounds, 15% hits | shares compounds with Cl transport mod | AID 1713 | normalised thallium flux (F/F0 slope) at 10 µM;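 active = thallium flux slope above the same plate's solvent-only control mean plus 3 SD; inconclusive = the two replicate wells disagree; inactive = no significant difference from solvent-only control wells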
KCC2 bumet counter = thallium flux despite bumetanide block in KCC2 cells, secondary assay 3; shares compounds with Cl transport mod; HEK293-KCC2 + bumetanide/ouabain, thallium flux FluoZin2; active compounds read high; normalized thallium flux at 10 µM; 3,700 compounds, 49% hits;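 active = thallium entry rate above the same plate's blocked-transporter control wells by more than 3 SD; inconclusive = the two repeat wells disagree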;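 note: raw slope of fluorescence over initial fluorescence between 10 and 20 s after thallium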
KCC2 sec2 = confirmation of human KCC2 transport modulators | shares compounds with Cl transport mod | HEK293-KCC2, thallium flux FluoZin2 fluorescence; actives lie on both sides; F/F0 rise rate, 10–20 s post-thallium | normalized thallium flux at 10 µM | 3,700 compounds, 23% hits | AID 1715;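 active = thallium flux slope more than 3 SD above or below the plate's solvent-only control mean, mostly below; inconclusive = the two repeat wells disagreed; inactive = no significant shift from solvent-only controls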;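 note: raw slope with 0.1% DMSO as baseline and bumetanide as block control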
HEK293 Tl flux = acts in parental HEK cells, KCC2 counter-screen; HEK293 parental cells, thallium flux FluoZin2, ouabain; baseline-ratio fluorescence slope, 10–20 s after thallium; 3,700 compounds, 46% hits; shares compounds with Cl transport mod; thallium flux rate (normalised fluorescence) at 10 µM;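 active = thallium flux rate significantly above the same plate's solvent-only control wells, beyond their mean plus 3 SD; inconclusive = the two replicate wells gave conflicting results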
KCC2 ouabain = confirmation of human KCC2 modulators with ouabain; shares compounds with Cl transport mod; HEK293-KCC2, thallium flux FluoZin2 fluorescence; bidirectional: low = inhibitor, high = activator; raw Tl+ flux slope (below DMSO = inhibition, above = activation) at 10 µM; 3,700 compounds, 48% hits;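 active = thallium flux slope beyond 3 SD from same-plate DMSO control mean in most replicates, usually higher, sometimes lower; inconclusive = repeat tests gave conflicting results; inactive = no significant difference from controls in most replicates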;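 note: slope of initial-normalized fluorescence between seconds 10 and 20 after thallium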
HEK counter2 = acts in parental HEK cells, second KCC2 counter-screen; HEK293 parental, thallium flux FluoZin-2 fluorescence slope; shares compounds with Cl transport mod; thallium flux slope at 10 µM; 3,700 compounds, 33% hits;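 active = thallium flux slope above the same plate's solvent-control mean plus 3 SD in both duplicate wells; inconclusive = duplicate wells that disagreed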;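 note: run without ouabain in cells lacking the KCC2 cotransporter; slope of fluorescence scaled to its starting value between 10 and 20 s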
Numbers without * were called inactive; ? = inconclusive; . = not tested or not shown.

SMILES	ROMK mod	PMI act	Cl transport mod	PMI act satM6P	ABCG2 inh	ABCB1 inh	KCC2 secondary	KCC2 bumet counter	KCC2 sec2	HEK293 Tl flux	KCC2 ouabain	HEK counter2
C=CCSc1n[nH]c2nc3c(c(=O)n12)C1(CCCC1)Cc1ccccc1-3	.	1.3	.	1.7	2.0	-0.2	0.00818	?	0.0343	?	0.0186	0.0105
O=C1/C(=C/C=C/c2ccco2)SC(=S)N1NS(=O)(=O)c1ccccc1	1.13	.	6.81*	.	.	.	0.00671	0.0142*	0.0318	0.0172*	?	0.0178*
COc1coc(C(O)CN)cc1=O (centres undefined)	1.9	1.1	0.135	0.9	0.2	0.5	.	.	.	.	.	.
CCOC(=O)c1c(C)c(C(=O)NCc2ccccn2)c(C)n1CC	.	0.9	8.33*	0.9	2.1	0.2	0.00622	0.00468	0.0318	0.00709	0.0193	0.0106
N#C/C(=C(/O)COc1ccc(Br)cc1)c1nnc2n1CCCCC2	2.06	1	0.356	1	1.9	2.7	.	.	.	.	.	.
CCN(CC)CCSc1nc(O)c(-c2ccccc2)c(=O)n1-c1ccccc1	-0.01	0.9	0.027	1	4.7	1.7	.	.	.	.	.	.
O=C(COc1cccc2cccnc12)N1CCc2ccccc21	-0.113	1.1	-1.12	1	5.2	1.2	.	.	.	.	.	.
COc1cc(NS(=O)(=O)c2ccc(C)cc2)c2ncccc2c1	.	0.7	49.4*	0.7	4.9	0.7	0.0277*	0.0926*	0.0353	?	0.0624*	?
Cn1c(O)c(N=NC(=O)c2cccc(S(=O)(=O)N3CCCCC3)c2)c2ccccc21	.	1	-1.73	1	2.9	1.8	.	.	.	.	.	.
COc1ccc(C(=O)NC(=S)N2CCN(c3ccc([N+](=O)[O-])cc3)CC2)cc1	.	1	4.11*	1	16.5	1.4	0.00632	0.0124*	0.0316	0.0096*	0.0288*	0.0113*
CSc1ccccc1NC(=S)Nc1ccc(S(N)(=O)=O)cc1	0.0454	1.1	3.02*	1	4.2	1.4	0.00752	0.00752*	0.0333	0.00965*	?	?
CCN(CC)C(=O)C(=O)c1cccn1-c1cccc(OC)c1C#N	.	0.9	-0.305	1	1.9	1.4	.	.	.	.	.	.
Cc1ccc(-c2n[nH]c(=S)n2/N=C/c2sccc2C)cc1	.	.	18.6*	.	.	.	0.0181	0.0212*	0.0343	0.0149*	0.0246*	0.0168*
CN(C)C(=O)/C(=C\c1ccc(-c2cccc([N+](=O)[O-])c2)o1)NC(=O)c1ccccc1	0.0444	1	-2.24	1	8.7	1.8	.	.	.	.	.	.
O=C(Nc1nccs1)c1nc(-c2ccccc2)n(-c2ccccc2)n1	.	1.1	5.32*	1	1.9	0.3	0.0117	0.0226*	0.032	0.0111*	0.0226	0.0108
Cc1cc(C)n(C(=O)/C=C/c2cccs2)n1	.	.	0.253	.	.	.	.	.	.	.	.	.
O=c1c(O)c(-c2ccc3c(c2)OCO3)oc2ccccc12	2.33	1.1	.	1.1	-0.6	-0.1	0.0318*	0.169*	0.0515*	0.103*	0.1*	0.0499*
Cc1onc(-c2ccccc2Cl)c1C(=O)NC(=S)Nc1ccccc1F	-1.26	0.9	54.4*	0.9	2.1	0.8	0.0146*	0.0985*	0.0348	0.044*	0.0407*	0.0135*
CC(C)(C)c1ccc(COc2ccsc2C(=O)O)cc1	.	1.1	-2.79*	1	0.0	0.2	0.0104	0.00717	0.0294	0.00754	0.0194	?
Cc1ccc(C(c2c(C)n(C)n(-c3ccccc3)c2=O)c2c(C)n(C)n(-c3ccccc3)c2=O)s1	-0.259	1.3	-0.552	1.3	0.0	0.4	.	.	.	.	.	.
COc1ccc(S(=O)(=O)Nc2ccc(-n3cccc3)cc2)cc1	1.34	1	0.105	1	-1.3	-0.2	.	.	.	.	.	.
S=c1[nH]nc(-c2ccc(Cl)cc2)n1/N=C/c1cccs1	.	.	22.5*	.	.	.	0.00806	0.025*	0.0423*	0.0305*	0.0415*	0.0239*
CCOc1cc(C(=O)Nc2ccc(F)cc2)cc(Br)c1OC	.	0.9	0.0629	0.9	5.2	-0.2	.	.	.	.	.	.
CCn1nc(C(=O)OCC(=O)c2ccc(F)cc2)c2ccccc2c1=O	0.095	1.2	-5.36*	1.2	2.8	0.5	0.00611	0.00434	0.0272	?	?	0.00924
COc1ccccc1NC(=O)CSc1nnnn1Cc1ccccc1	0.864	0.9	.	0.9	3.5	0.8	.	.	.	.	.	.
SMILES	ROMK mod	PMI act	Cl transport mod	PMI act satM6P	ABCG2 inh	ABCB1 inh	KCC2 secondary	KCC2 bumet counter	KCC2 sec2	HEK293 Tl flux	KCC2 ouabain	HEK counter2
O=C(N/N=C\c1ccncc1)c1ccccc1O	0.425	1	0.0885	1	10.3	0.5	.	.	.	.	.	.
Cc1cccc(Cc2cnc(N3C(=N)SC(c4ccccc4)C3=O)s2)c1 (centres undefined)	0.00464	0.9	1.39	1	-2.4	-0.6	.	.	.	.	.	.
COc1ccc(CN(C(=O)c2cc3ccccc3oc2=O)C2CCS(=O)(=O)C2)cc1 (centres undefined)	.	.	0.355	.	.	.	.	.	.	.	.	.
COc1ccc(NC(=S)NC(=O)c2csnn2)cc1	.	1	138*	1.1	1.0	-0.2	0.0887*	0.11*	0.125*	0.125*	0.124*	0.124*
CC(C1CC2CCC1C2)n1c(-c2cccs2)n[nH]c1=S (centres undefined)	.	.	72.1*	.	.	.	0.0193	0.0823*	0.0416*	0.0342*	0.0413*	0.0318*
N#C/C(=C(/O)COc1ccc(Cl)cc1)c1nc2ccccc2s1	0.0437	1.1	-3.68*	1	-2.7	-0.4	0.007	?	0.0229*	0.00772	?	0.0113
C(=C1/CCCC2=C1Nc1ncnn1C2c1ccccc1)/c1ccccc1 (centres undefined)	.	1	-0.623	0.9	2.2	0.3	.	.	.	.	.	.
